In ChEMBL document CHEMBL1123993, “2(1H)-quinolinones with cardiac stimulant activity. 1. Synthesis and biological activities of (six-membered heteroaryl)-substituted derivatives” (1988):

How the values were obtained:
Canis familiaris [1] = assay: Percentage increase in dP/dt maximum observed with 4-[4-[2-(1,1-dioxo-2-isothiazolidinyl)-ethyl]-[…] (50 ug/Kg) in dog; assay type: functional, Canis lupus familiaris
Summary of the method: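 Standard quinazoline inotrope given iv at 50 µg/kg to anesthetized dogs before each test compound. Left ventricular pressure recorded by Millar catheter via the carotid artery and differentiated to dP/dt max. Response expressed as % increase in dP/dt max; individual values taken from a typical test run.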

Canis familiaris [2] = assay: Inotropic activity measured as % increase in dP/dt maximum in Anesthetized dog at the dose of 50 ug/Kg administered intravenously; assay type: functional, Canis lupus familiaris
Summary of the method: (§1)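 Anesthetized dogs. LVP recorded via Millar catheter passed into the left ventricle through the carotid artery, differentiated to dP/dt max. After 0.75 h equilibration, compound given iv in 0.9% saline 0.5 h after a standard quinazoline inotrope (50 µg/kg). Cycle repeated once control levels returned, at least 0.5 h between doses. Reported as % increase in dP/dt max; relative potency normalised by dose to the standard in the same dog.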

Canis familiaris [3] = assay: Decrease in QA interval in Conscious dog (n=4) 1 hr after a dose of 1 mg / Kg was administered per orally; assay type: functional, Canis lupus familiaris; design: unit not given beside the values
Summary of the method: (§2)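 Conscious dogs (n = 4) given test substance as a solution by oral gavage. QA interval (ms from ECG R wave to arterial pressure pulse upstroke) recorded by computer every 0.16 h, from 0.5 h predose to 4 h postdose. Each time-point value is the mean of six consecutive 8-s sets. Reported as decrease from mean predose control.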

Canis familiaris [4] = assay: Decrease in QA interval in Conscious dog(n=4) 3h after a dose of 1 mg/kg was administered per orally
Canis familiaris [5] = assay: Decrease in QA interval in Conscious dog(n=4) 3h after a dose of 1 ug/kg was administered per orally; assay type: functional, Canis lupus familiaris; settings: in the assay text read “1 mg/kg” for “1 ug/kg”; summary of the method: as §2
Canis familiaris [6] = assay: Inotropic activity measured as % increase in dP/dt maximum in Anesthetized dog at the dose of 250 ug/Kg administered intravenously; assay type: functional, Canis lupus familiaris; summary of the method: as §1
Canis familiaris [7] = assay: Decrease in QA interval in Conscious dog (n=4) 3h after a dose of 1 ug/Kg was administered per orally; assay type: functional, Canis lupus familiaris; settings: in the assay text read “1 mg/Kg” for “1 ug/Kg”; summary of the method: as §2
Canis familiaris [8] = assay: Decrease in QA interval in Conscious dog (n=4) 1 hr after a dose of 1 mg/Kg was administered per orally
Canis familiaris [9] = assay: Inotropic activity measured as % increase in dP/dt maximum in Anesthetized dog at the dose of 12.5 ug/Kg administered intravenously; assay type: functional, Canis lupus familiaris; summary of the method: as §1
Canis familiaris [10] = assay: Decrease in QA interval in Conscious dog (n=4) 1 hr after a dose of 0.5 mg / Kg was administered per orally; assay type: functional, Canis lupus familiaris; summary of the method: as §2
Canis familiaris [11] = assay: Decrease in QA interval in Conscious dog(n=4) 3h after a dose of 1 mg/Kg was administered per orally; assay type: functional, Canis lupus familiaris; summary of the method: as §2
Canis familiaris [12] = assay: Decrease in QA interval in Conscious dog (n=4) 1 hr after a dose of 2 mg/Kg was administered per orally; assay type: functional, Canis lupus familiaris; summary of the method: as §2
Canis familiaris [13] = assay: Decrease in QA interval in Conscious dog(n=4) 3h after a dose of 2 mg/Kg was administered per orally; assay type: functional, Canis lupus familiaris; summary of the method: as §2
Canis familiaris [14] = assay: Inotropic activity measured as % increase in dP/dt maximum in Anesthetized dog at the dose of 25 ug/Kg administered intravenously; assay type: functional, Canis lupus familiaris; summary of the method: as §1
Canis familiaris [15] = assay: Decrease in QA interval in Conscious dog (n=4) 1 hr after a dose of 0.25 mg/Kg was administered per orally; assay type: functional, Canis lupus familiaris; summary of the method: as §2
Canis familiaris [16] = assay: Decrease in QA interval in Conscious dog (n=4) 3h after a dose of 0.25 mg/Kg was administered per orally; assay type: functional, Canis lupus familiaris; summary of the method: as §2

Row | Structure (SMILES) | Relative potency (Canis familiaris [1]) | dP/dt (Canis familiaris [2]) | also measured
1 | Oc1ccc2cc(-c3cncnc3)ccc2n1 | 1.1 | 44% | Decrease (Canis familiaris [3]): 3; Decrease (Canis familiaris [4]): 1
2 | CSc1cc(-c2ccc(C)nc2C)cc2ccc(O)nc12 | 0.5 | 20 | 
3 | Cc1ccncc1-c1ccc2nc(O)ccc2c1 | 1.3 | 21% | 
4 | Oc1ccc2ccc(-c3cccnc3)cc2n1 | 0.2 | 6% | 
5 | COc1ccc(-c2ccc3nc(O)ccc3c2)cn1 | 0.3 | 11% | 
6 | CCc1cc(-c2ccc(C)nc2C)cc2ccc(O)nc12 | 1 | 35% | 
7 | Cc1ccc(-c2cc(C(C)C)c3nc(O)ccc3c2)c(C)n1 | 0.4 | 16% | 
8 | Oc1ccc2cc(-c3ncccn3)ccc2n1 | 0.7 | 28% | Decrease (Canis familiaris [3]): 4; Decrease (Canis familiaris [5]): 4
9 | Cc1ccc(-c2cc(Br)c3nc(O)ccc3c2)c(C)n1 | 0.7 | 41% | 
10 | Cc1ccc(-c2ccc3c(c2)CCC(=O)N3)c(C)n1 | 0.8 | 32% | 
11 | COc1cc(-c2ccc(C)nc2C)cc2ccc(O)nc12 | 0.4 | 11% | 
12 | Cc1cc2nc(O)ccc2cc1-c1cccnc1 | 0.2 |  | dP/dt (Canis familiaris [6]): 51%
13 | O=[N+]([O-])c1cc2cc(-c3cccnc3)ccc2nc1O | 0.6 | 39% | 
14 | O=C1CCc2cc(-c3cccnc3)ccc2N1 | 1.1 | 41% | Decrease (Canis familiaris [7]): 7; Decrease (Canis familiaris [8]): 10
15 | Cc1cc(-c2cccnc2)cc2ccc(O)nc12 | 9 |  | dP/dt (Canis familiaris [9]): 112%; Decrease (Canis familiaris [10]): 16; Decrease (Canis familiaris [5]): 20
16 | Cc1ccc(-c2cc(C)c3nc(O)ccc3c2)c(C)n1 | 4.3 |  | dP/dt (Canis familiaris [9]): 43%; Decrease (Canis familiaris [3]): 21; Decrease (Canis familiaris [4]): 19
17 | Oc1ccc2c(-c3cccnc3)cccc2n1 | 0.9 | 44% | Decrease (Canis familiaris [3]): 9; Decrease (Canis familiaris [5]): 4

Row | Structure (SMILES) | Relative potency (Canis familiaris [1]) | dP/dt (Canis familiaris [2]) | also measured
18 | Cc1cc(O)nc2ccc(-c3cccnc3)cc12 | 0.7 | 39% | 
19 | Nc1cc2cc(-c3cccnc3)ccc2nc1O | 0.9 | 63% | 
20 | Cc1ccc(-c2ccc3nc(O)ccc3c2)cn1 | 1.3 | 46% | 
21 | Oc1ccc2cc(-c3ccncn3)ccc2n1 | 1.2 | 38% | Decrease (Canis familiaris [3]): 6; Decrease (Canis familiaris [5]): 2
22 | Cc1ccc(-c2ccc3nc(O)ccc3c2)c(C)n1 | 1.4 | 37% | Decrease (Canis familiaris [3]): 6; Decrease (Canis familiaris [5]): 5
23 | Nc1ccc(-c2ccc3nc(O)ccc3c2)cn1 | 0.8 | 30% | 
24 | Cc1ncccc1-c1ccc2nc(O)ccc2c1 | 1.7 | 74% | 
25 | Oc1ccc2cc(-c3ccncc3)ccc2n1 | 0.9 | 51% | Decrease (Canis familiaris [3]): 13; Decrease (Canis familiaris [11]): 8
26 | Oc1ccc2cc(-c3cccnn3)ccc2n1 | 0.7 | 32% | Decrease (Canis familiaris [3]): 8; Decrease (Canis familiaris [5]): 5
27 | Cc1ccc(-c2cc(O)c3nc(O)ccc3c2)c(C)n1 | <0.1 | 19% | 
28 | Oc1ccc2cc(-c3ccnnc3)ccc2n1 | 1.3 | 43% | 
29 | N#Cc1cc2cc(-c3cccnc3)ccc2nc1O | 0.9 | 46% | 
30 | Oc1ccc2cc(-c3ccccn3)ccc2n1 | 0.3 |  | dP/dt (Canis familiaris [6]): 62%; Decrease (Canis familiaris [12]): 2; Decrease (Canis familiaris [13]): 1
31 | Oc1ccc2cc(-c3cccnc3)ccc2n1 | 1.3 | 54% | Decrease (Canis familiaris [3]): 14; Decrease (Canis familiaris [11]): 7
32 | CSc1ccc(C(=O)c2[nH]c(=O)[nH]c2C)cc1 [ENOXIMONE] | 0.013 |  | dP/dt (Canis familiaris [6]): 32%
33 | Cc1[nH]c(=O)c(C#N)cc1-c1ccncc1 [MILRINONE] | 1.6 |  | dP/dt (Canis familiaris [14]): 46%; Decrease (Canis familiaris [15]): 13; Decrease (Canis familiaris [16]): 7
